Screening data (PubChem BioAssay)
PRMT1 FP inh = PRMT1 (human) inhibition, primary screen; actives 1.3% (n = 370,000); inhibition, % at 2.79 µM; Q99873; AID 652257; recombinant PRMT1, activity-based probe fluorescence polarization;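 active = inhibition above about 21% made by adding two undisclosed values, limit read from the data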
GSTO1 counter = counter-screen for RBBP9 inhibitors: inhibitors of human GSTO1; recombinant GSTO1, activity-based probe fluorescence polarization; inhibition, % at 5.96 µM; AID 1974; actives 1.1% (n = 300,000);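 active = inhibition above the campaign mean inhibition plus 3 SD, cut at about 35% in these data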;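 note: 0% = GSTO1-1 with DMSO and 100% = wells lacking GSTO1-1 enzyme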
TDP2 absorb = blocks human TDP2 phosphodiesterase activity. AID 720702. actives 0.34% (n = 370,000). inhibition, % at 12.8 µM. recombinant TDP2, T5PNP hydrolysis, p-nitrophenol absorbance 415 nm. O95551;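 active = inhibition above the mean of all tested compounds plus 3 SD, set per campaign, cut at about 25% in these data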;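 note: 0% = DMSO with enzyme and 100% = buffer with substrate but no TDP2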
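Test system: human TDP2 enzyme; Input: 120 nM TDP2 per well; Buffer or medium: Mg2+-containing Tris-HCl buffer, pH 7.5; Reagent: 5 mM T5PNP; Dosing: 12.8 µM single point, 1% DMSO; Incubation: reaction 2 h, 37 °C; Detection: p-Nitrophenol epi absorbance; Read-out: % inhibition relative to enzyme-containing and enzyme-free wells; Replicates: single well per compound.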
E coli Lon inh = E. coli protease La inhibition; actives 0.42% (n = 360,000); purified E. coli Lon protease, fluorescence polarization; inhibition, % at 7.94 µM; P0A9M0; in the data active = inhibition above about 13%, passing the limit was not always enough;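 note: 0% = enzyme with probe and DMSO and 100% = no enzyme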
PAD4 FP inh = PAD4 (human) enzyme inhibition | recombinant PAD4, RCA probe fluorescence polarization | actives 0.41% (n = 330,000) | inhibition, % at 6.36 µM | AID 485272 | Q9UM07;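 active = percent inhibition above a cutoff equal to the mean of all tested compounds plus 3 SD, cut at about 15% in these data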;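 note: 0% = PAD4 with RCA probe and DMSO and 100% = probe without PAD4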
* hit, by the source's call; nt = no result shown; ! = not active in a repeat. An excerpt weighted towards active compounds, which were near 2.5% of everything screened.

SMILES	PRMT1 FP inh	GSTO1 counter	TDP2 absorb	E coli Lon inh	PAD4 FP inh
C=C(C)C(=O)NC1=NN(c2ccccc2)C(=O)C1	1	8	11	0	5
O=C(N/N=C/c1sc2ccccc2c1O)c1cccc2ccccc12	55*	42*	3	-237	-28
Cc1ccc(C=Nn2c(-c3n[nH]c4c3CCC4)n[nH]c2=S)o1	13	nt	1	nt	nt
CC1=NN(c2ccccc2)C(=O)/C1=C/c1ccc(Cl)cc1	1	nt	71*	1	nt
COc1ccc(CCNC(=O)COC(=O)c2ccc(C)s2)cc1OC	-4	nt	5	12	0
Cc1ccc(C(=O)O)cc1N1C(=O)c2cccc3c([N+](=O)[O-])ccc(c23)C1=O	22*	-10	-4	14	1
COc1ccc(N2CCN(CCCNC(=O)CCc3cccc(Cl)c3)CC2)cc1	0	nt	3	nt	nt
Cc1[nH]n(-c2ccccc2)c(=O)c1C(C[N+](=O)[O-])c1ccc(Cl)cc1 (stereo unspecified)	-1	61*	27*	-12	-1
NC(=O)C1CCN(c2ncc(Br)s2)CC1	22*	nt	-2	nt	nt
Cc1csc(N=Cc2ccc([N+](=O)[O-])o2)n1	23*	nt	4	-4	nt
O=S(=O)(c1ccc2c(c1)CCCN2)N1CCCC1	-2	nt	-20	-5	-1
COc1ccc2c(c(-c3ccccc3)cn2C)c1-c1ccccc1	9	nt	-4	nt	nt
CCc1ccc(NC(=O)CSc2nccn(-c3ccc4c(c3)OCCO4)c2=O)cc1	22*	nt	-11	1	nt
COc1ccccc1C1=NNC(=Nc2cccc(S(=O)(=O)N(C)C)c2)SC1	22*	-6	7	0	2
Clc1ccc(C2Nc3cccc4cccc(c34)N2)cc1	9	35*	1	9	1
O=C(N=C1N(Cc2ccccc2)C[C@]2(C=C3CCCCC3n3c(=O)n(-c4ccccc4)c(=O)n32)N1C(=O)OCc1ccccc1)c1ccccc1 (stereo partly specified)	-1	nt	8	nt	nt
COc1cccc(CNc2ccccc2O)c1OCc1ccccc1F	5	36*	3	-4	-20
COc1ccc2[nH]c3c(c2c1)CCN[C@]31C(=O)N(Cc2ccccc2)c2ccccc21	3	nt	-4	nt	nt
O=C(OCC#CCSc1nnc(-c2ccncc2)o1)c1cccs1	-3	37*	10	5	-1
CC(C)(C)OC(=O)NCCCC1=CC2=CC(=O)C(C)(OC(=O)C3CCCC3)C(=O)C2=CO1 (stereo unspecified)	nt	13	nt	nt	26*
Cc1ccc(-c2csc3ncn(-n4c(C)ccc4C)c(=O)c23)o1	24*	16	2	-5	-2
O=c1[nH]c(=S)[nH]c2nc(-c3cccs3)cc(C(F)(F)F)c12	6	-10	-2	13	6
O=C1CC(SC(=Nc2ccccc2)Nc2ccccc2)C(=O)N1c1cccc2ccccc12 (stereo unspecified)	4	-6	5	-7	-7
Cc1ccc2[nH]c3c(c2c1)CN(C(=O)CN(C)CC1OCCO1)CC3	22*	17	20	9	-13
Cc1ccc(CNC(=O)COc2ccc(C(=O)c3ccc(F)cc3)cc2)cc1	-1	56*	7	5	6
SMILES	PRMT1 FP inh	GSTO1 counter	TDP2 absorb	E coli Lon inh	PAD4 FP inh
O=C(Nc1ccccc1C(=O)O)c1cc(S(=O)(=O)N2CCCCC2)c(Cl)cc1Cl	-2	36*	-15	4	3
Cc1cccc(-c2cccc3c4c([nH]c23)[C@@H]2C[C@H](N(C)C(=O)NC3CCCCC3)[C@H]([C@H](C)O)CN2CC4)c1	5	nt	-14	nt	nt
N#CC1(C#N)C(C(N)=O)C1c1ccccc1 (stereo unspecified)	3	4	-9	-9	-3
O=S(=O)(c1ccc(C2=CSC3=NCCN23)cc1)N1CCOCC1	24*	-4	10	-15	-3
CCCNC(=O)Cn1c(-c2ccc(F)cc2)cc(C(=O)OCC)c1C	-2	-2	14	0	-1
CC1=NN(c2ccccc2)C(=O)C1N=Nc1cccc(O)c1 (stereo unspecified)	0	-1	0	-8	-6
O=C(NCC(=O)N(c1ccc(F)cc1)C(C(=O)NC1CCCCC1)c1cccnc1)c1ccco1 (stereo unspecified)	0	-2	1	0	-2
Cc1cccc(-n2cnc3c(c2=O)c2nc4ccccc4nc2n3Cc2ccco2)c1	21*	-8	2	-5	-12
